Source: ChEMBL document CHEMBL6092204, “Synthesis of pyridyl pyrimidine hedgehog signaling pathway inhibitors and their antitumor activity in human pancreatic cancer” (Eur J Med Chem, 2024)
Active and inactive are the calls of the source. The calls are words filed in the database; no cut-off is given here.

Key:
[1] = Toxicity in BALB/c nude mouse xenografted with human BxPC-3 cells assessed as cellular edema in kidneys at 5 to 15 mg/kg, ip qd for 21 days by H and E staining based analysis; settings: in vivo, 504 h
[2] = Toxicity in BALB/c nude mouse xenografted with human BxPC-3 cells assessed as inflammatory infiltration in kidneys at 5 to 15 mg/kg, ip qd for 21 days by H and E staining based analysis; settings: in vivo, 504 h
PANC-1 [3] = assay: Inhibition of Hh signaling pathway in human PANC-1 cells assessed as reduction in Ptch1 mRNA level incubated for 48 hrs by qRT-PCR analysis; type: cell-based
Procedure, shortened: (§1)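 Total RNA was extracted by column kit after 48 h treatment and checked spectrophotometrically. Gli1 and Ptch1 transcripts were quantified by real-time RT-qPCR with GAPDH as internal control. Results are fold change relative to the untreated group; three separate experiments.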

PANC-1 [4] = assay: Inhibition of Hh signaling pathway in human PANC-1 cells assessed as reduction in Gli1 mRNA level incubated for 48 hrs by qRT-PCR analysis; type: cell-based; settings: dose 2.5-10 µM
Procedure, shortened: as §1

[5] = Toxicity in BALB/c nude mouse xenografted with human BxPC-3 cells assessed as necrosis in spleen at 5 to 15 mg/kg, ip qd for 21 days by H and E staining based analysis; settings: in vivo, 504 h
PANC-1 [6] = assay: Induction of apoptosis in human PANC-1 cells assessed as late apoptotic cells at 5 uM incubated for 48 hrs by Annexin V-FITC/PI staining based flow cytometry (reference value: 2.74 %); type: functional
BXPC-3 [7] = assay: Inhibition of Hh signaling pathway in human BXPC-3 cells assessed as reduction in Gli1 level incubated for 48 hrs by Western blot analysis; type: cell-based; settings: dose 2.5-10 µM
Procedure, shortened: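 Cells were treated in 6-well plates for 48 h, lysed by sonication in RIPA with PMSF, and quantified by BCA. 20-30 μg protein was run on 6-12% gradient SDS-PAGE and transferred to PVDF. Membranes were blocked 2 h at room temperature, probed with anti-Gli1 overnight at 4 °C and secondary 1.5 h at room temperature, then developed by ECL. Densitometry was normalised to β-actin; three separate experiments.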

BXPC-3 [8] = assay: Inhibition of Hh signaling pathway in human BXPC-3 cells assessed as reduction in Ptch1 mRNA level incubated for 48 hrs by qRT-PCR analysis; type: cell-based
Procedure, shortened: as §1

BXPC-3 [9] = assay: Induction of apoptosis in human BXPC-3 cells assessed as necrotic cells at 8 uM incubated for 48 hrs by Annexin V-FITC/PI staining based flow cytometry (reference value: 0.71 %); type: functional
Mus musculus = assay: In vivo inhibition of Gli1 in human BxPC-3 cells xenografted in BALB/c nude mouse at 5 to 15 mg/kg, ip qd for 21 days by IHC analysis; settings: dose 5-15 mg/kg, time 21.0 day
BXPC-3 [10] = assay: Induction of cell cycle arrest in human BXPC-3 cells assessed as accumulation at S phase at 10 uM incubated for 48 hrs by PI/RNase staining based flow cytometry (reference value: 8.18 %); type: functional
PANC-1 [11] = assay: Induction of apoptosis in human PANC-1 cells assessed as necrotic cells at 8 uM incubated for 48 hrs by Annexin V-FITC/PI staining based flow cytometry (reference value: 2.24 %); type: functional
BXPC-3 [12] = assay: Induction of apoptosis in human BXPC-3 cells assessed as viable cells at 8 uM incubated for 48 hrs by Annexin V-FITC/PI staining based flow cytometry (reference value: 91.5 %); type: functional; settings: read-out: Activity
PANC-1 [13] = assay: Induction of apoptosis in human PANC-1 cells assessed as necrotic cells at 2.5 uM incubated for 48 hrs by Annexin V-FITC/PI staining based flow cytometry (reference value: 2.24 %); type: functional
[14] = Toxicity in BALB/c nude mouse xenografted with human BxPC-3 cells assessed as cellular edema in lung at 5 to 15 mg/kg, ip qd for 21 days by H and E staining based analysis; settings: in vivo, 504 h
PANC-1 [15] = assay: Induction of apoptosis in human PANC-1 cells assessed as late apoptotic cells at 8 uM incubated for 48 hrs by Annexin V-FITC/PI staining based flow cytometry (reference value: 2.74 %); type: functional
BXPC-3 [16] = assay: Induction of apoptosis in human BXPC-3 cells assessed as late apoptotic cells at 2.5 uM incubated for 48 hrs by Annexin V-FITC/PI staining based flow cytometry (reference value: 6.72 %); type: functional
BXPC-3 [17] = assay: Induction of apoptosis in human BXPC-3 cells assessed as viable cells at 5 uM incubated for 48 hrs by Annexin V-FITC/PI staining based flow cytometry (reference value: 91.5 %); type: functional; settings: read-out: Activity
[18] = Toxicity in BALB/c nude mouse xenografted with human BxPC-3 cells assessed as tissue fibrosis in spleen at 5 to 15 mg/kg, ip qd for 21 days by H and E staining based analysis; settings: in vivo, 504 h
BXPC-3 [19] = assay: Induction of apoptosis in human BXPC-3 cells assessed as necrotic cells at 10 uM incubated for 48 hrs by Annexin V-FITC/PI staining based flow cytometry (reference value: 0.71 %); type: functional
BXPC-3 [20] = assay: Induction of apoptosis in human BXPC-3 cells assessed as early apoptotic cells at 2.5 uM incubated for 48 hrs by Annexin V-FITC/PI staining based flow cytometry (reference value: 1.11 %); type: functional
BXPC-3 [21] = assay: Induction of apoptosis in human BXPC-3 cells assessed as early apoptotic cells at 8 uM incubated for 48 hrs by Annexin V-FITC/PI staining based flow cytometry (reference value: 1.11 %); type: functional
BXPC-3 [22] = assay: Inhibition of cell migration in human BXPC-3 cells incubated for 48 hrs by crystal violet staining based transwell assay; type: functional; settings: dose 2.5-10 µM
Procedure, shortened: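 Cells at 1.5×10^5 cells/mL in serum-free medium containing drug were added to the upper Transwell chamber (200 μL), with medium containing 10% FBS below. After 48 h, non-migrated cells were swabbed off. Inserts were fixed in 4% paraformaldehyde for 15-20 min and stained with 0.5% crystal violet. Cells were counted in four random fields at 100×; n = 3.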

[23] = Toxicity in BALB/c nude mouse xenografted with human BxPC-3 cells assessed as inflammatory infiltration in heart at 5 to 15 mg/kg, ip qd for 21 days by H and E staining based analysis; settings: in vivo, 504 h
BXPC-3 [24] = assay: Induction of cell cycle arrest in human BXPC-3 cells assessed as accumulation at G1 phase at 10 uM incubated for 48 hrs by PI/RNase staining based flow cytometry (reference value: 84.2 %); type: functional
PANC-1 [25] = assay: Induction of cell cycle arrest in human PANC-1 cells assessed as accumulation at S phase at 2.5 uM incubated for 48 hrs by PI/RNase staining based flow cytometry (reference value: 7.58 %); type: functional
[26] = Toxicity in BALB/c nude mouse xenografted with human BxPC-3 cells assessed as cellular edema in heart at 5 to 15 mg/kg, ip qd for 21 days by H and E staining based analysis; settings: in vivo, 504 h

For `CN(C)Cc1ccc(NC(=O)c2ccc(Nc3nccc(-c4cccnc4)n3)cc2)cc1`, the Activity [1] was “Non-toxic”, the Activity [2] was “Non-toxic” and the inhibition (PANC-1 [3]) was “Dose-dependent-effect”. For the same molecule, the inhibition (PANC-1 [4]) was “Dose-dependent-effect”, the Activity [5] was “Non-toxic” and the Activity (PANC-1 [6]) was 7.03%. The inhibition (BXPC-3 [7]) was “Dose-dependent-effect”, the inhibition (BXPC-3 [8]) was “Dose-dependent-effect” and the Activity (BXPC-3 [9]) was 2.47%. For the same molecule, the inhibition (Mus musculus) was “Active”, the Activity (BXPC-3 [10]) was 3.11% and the Activity (PANC-1 [11]) was 2.16%. For the same molecule, the viability at 8 µM (BXPC-3 [12]) was 82.5%, the Activity (PANC-1 [13]) was 2.19% and the Activity [14] was “Non-toxic”. The Activity (PANC-1 [15]) was 8.97%, the Activity (BXPC-3 [16]) was 8.06% and the viability at 5 µM (BXPC-3 [17]) was 85.5%. The Activity [18] was “Non-toxic”, the Activity (BXPC-3 [19]) was 2.32% and the Activity (BXPC-3 [20]) was 2.11%. The Activity (BXPC-3 [21]) was 2.65%, the inhibition (BXPC-3 [22]) was “Dose-dependent-effect” and the Activity [23] was “Non-toxic”. For the same molecule, the Activity (BXPC-3 [24]) was 92.9%, the Activity (PANC-1 [25]) was 7.73% and the Activity [26] was “Non-toxic”.
